The text below walks through data of ChEMBL document CHEMBL1147571, “Synthesis and biological evaluation of benzamides and benzamidines: structural requirement of a pyrimidine ring for inhibition of EGFR tyrosine kinase” (Bioorg Med Chem Lett, 2004).

One test relates to A-431. Put plainly: Cytotoxic effect on A431 human epidermoid carcinoma cells (No response to 1 mM). The format is functional, cell-based. A digest of the protocol: (§1)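 A431 human epidermoid carcinoma cells exposed to compounds up to 1.0 mM and scored for cell growth inhibition. The IC50 is the compound concentration giving 50% growth inhibition. Where 50% inhibition was not reached at 1.0 mM, that is recorded instead of a value.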
Compound `COc1cc(N)c(C(=O)NC(C)c2ccccc2)cc1OC` (configuration not stated) came in with an IC50 of more than 1000 µM.

Turning to `COc1cc(N)c(C(=O)Nc2cccnc2)cc1OC`, the IC50 is more than 1000 µM.

With `COc1cc(N)c(C(=O)Nc2ccncc2)cc1OC`, the IC50 was more than 1000 µM.

On to `COc1cc(N)c(C(=O)Nc2ccc(F)c(Cl)c2)cc1OC`, for which the IC50 was more than 1000 µM.

As for `COc1cc(N)c(C(=O)Nc2ccccn2)cc1OC`, the IC50 is more than 1000 µM.

`COc1cc(N)c(C(=O)NC2CCCCC2)cc1OC` displayed an IC50 of more than 1000 µM.

For a further test, the system named is A-431. In words: Cytotoxic effect on A431 human epidermoid carcinoma cells. It counts as functional, cell-based. A digest of the protocol:
as §1
In turn, `COc1cccc(NC(=O)c2cc(OC)c(OC)cc2N)c1` displayed an IC50 of 200 µM.

In turn, `COc1cccc(NC(=N)c2cc(OC)c(OC)cc2N)c1` registered an IC50 of 340 µM.

Regarding `COc1cc2c(cc1OC)C(Nc1cccc(Br)c1)=NC(C)(C)N2`, the IC50 is 130 µM.

For `COc1cc(N)c(C(=O)Nc2cccc(C(F)(F)F)c2)cc1OC`, the IC50 turned out to be 470 µM.

On to `COc1cc(N)c(C(=O)Nc2cccc(Br)c2)cc1OC`, for which the IC50 was determined as 340 µM. This IC50 and that of the compound before are within 1.5-fold of each other.

`COc1cc(N)c(C(=N)Nc2cccc(Br)c2)cc1OC` had an IC50 of 300 µM.

Turning to `COc1cc2c(cc1OC)C(Nc1ccc(F)c(Cl)c1)=NC(C)(C)N2`, the IC50 came to 90 µM.

The compound `COc1cc(N)c(C(=N)Nc2ccc(F)c(Cl)c2)cc1OC` displayed an IC50 of 200 µM.

`COc1cc2c(cc1OC)C(Nc1cccc(Cl)c1)=NC(C)(C)N2` had an IC50 of 200 µM.

On to `COc1cc(N)c(C(=N)Nc2cccc(Cl)c2)cc1OC`, for which the IC50 came out at 460 µM.

Compound `COc1cccc(NC2=NC(C)(C)Nc3cc(OC)c(OC)cc32)c1` came in with an IC50 of 320 µM.
